How the values were obtained:
Type in all cases: functional
[1] = system: Plasmodium falciparum; assay: Antimalarial activity against Plasmodium falciparum NF54 infected in human serum at 20 ug/ml after 48 hrs by fluorometric method
Summary of the method: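 Asynchronous P. falciparum NF54 at 1.5–2% parasitemia, 5% hematocrit in RPMI with 10% human serum, exposed 48 h at 37 °C under 90% N2/5% CO2/5% O2 at the stated concentration; parasite DNA stained with ethidium bromide after proteinase K lysis; viability % = (Flu treated − medium)/(Flu untreated − medium) ×100; triplicate.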

[2] = system: MDA-MB-468; assay: Cytotoxicity against human MDA-MB-468 cells after 48 hrs by SRB assay; settings: MDA-MB-468, 48 h
Summary of the method: (§1)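 NCI 60-cell-line screen. Cells preincubated 24 h at 37 °C, 5% CO2; time-zero plates TCA-fixed. Compounds dissolved in DMSO and tested at five concentrations (100, 10, 1.0, 0.1, 0.01 µM) for 48 h continuous exposure. Adherent cells fixed with cold TCA (10% final), then SRB stained; absorbance at 515 nm. GI50, TGI and LC50 calculated from growth relative to time-zero and untreated controls.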

[3] = system: BT-549; assay: Cytotoxicity against human BT549 cells after 48 hrs by SRB assay; settings: BT-549, 48 h; summary of the method: as §1
[4] = system: T47D; assay: Cytotoxicity against human T47D cells after 48 hrs by SRB assay
Summary of the method: (§2)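 NCI 60-cell screen. Cells grew 24 h (37 °C, 5% CO2) before compound was added. Compounds were in DMSO and diluted in medium with gentamicin, then tested at five levels (100, 10, 1.0, 0.1, 0.01 µM) with 48 h continuous exposure. Adherent cells were fixed with TCA (10% final) and stained with 0.4% SRB, absorbance read at 515 nm. A time-zero plate was included. LC50 is the concentration giving 50% loss of protein relative to time zero.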

[5] = system: Hs-578T; assay: Cytotoxicity against human Hs578T cells after 48 hrs by SRB assay; summary of the method: as §1
[6] = system: MDA-MB-231; assay: Cytotoxicity against human MDA-MB-231 cells after 48 hrs by SRB assay; settings: MDA-MB-231, 48 h; summary of the method: as §1
[7] = system: SN12C; assay: Cytotoxicity against human SN12C cells after 48 hrs by SRB assay; summary of the method: as §1
[8] = system: CAKI-1; assay: Cytotoxicity against human Caki1 cells after 48 hrs by SRB assay; settings: CAKI-1, 48 h; summary of the method: as §1
[9] = system: ACHN; assay: Cytotoxicity against human ACHN cells after 48 hrs by SRB assay; summary of the method: as §1
[10] = system: NCI/ADR-RES; assay: Cytotoxicity against human NCI/ADR-RES cells after 48 hrs by SRB assay; summary of the method: as §1
[11] = system: IGROV-1; assay: Cytotoxicity against human IGROV1 cells after 48 hrs by SRB assay; settings: IGROV-1, 48 h; summary of the method: as §1
[12] = system: UACC-62; assay: Cytotoxicity against human UACC62 cells after 48 hrs by SRB assay; settings: UACC-62, 48 h; summary of the method: as §2
[13] = system: UACC-257; assay: Cytotoxicity against human UACC257 cells after 48 hrs by SRB assay; settings: UACC-257, 48 h; summary of the method: as §2
[14] = system: SK-MEL-2; assay: Cytotoxicity against human SK-MEL-2 cells after 48 hrs by SRB assay; settings: SK-MEL-2, 48 h; summary of the method: as §1
[15] = system: MDA-MB-435; assay: Cytotoxicity against human MDA-MB-435 cells after 48 hrs by SRB assay; settings: MDA-MB-435, 48 h; summary of the method: as §1
[16] = system: LOX IMVI; assay: Cytotoxicity against human LOXIMVI cells after 48 hrs by SRB assay; summary of the method: as §1
[17] = system: SNB-75; assay: Cytotoxicity against human SNB75 cells after 48 hrs by SRB assay; settings: SNB-75, 48 h; summary of the method: as §2
[18] = system: SF-539; assay: Cytotoxicity against human SF539 cells after 48 hrs by SRB assay; settings: SF-539, 48 h; summary of the method: as §1
[19] = system: SF-295; assay: Cytotoxicity against human SF295 cells after 48 hrs by SRB assay; settings: SF-295, 48 h; summary of the method: as §1
[20] = system: SF-268; assay: Cytotoxicity against human SF268 cells after 48 hrs by SRB assay; settings: SF-268, 48 h; summary of the method: as §1
[21] = system: HCT-15; assay: Cytotoxicity against human HCT15 cells after 48 hrs by SRB assay; settings: HCT-15, 48 h; summary of the method: as §1
[22] = system: HT-29; assay: Cytotoxicity against human HT-29 cells after 48 hrs by SRB assay; settings: HT-29, 48 h; summary of the method: as §1
[23] = system: HCT-116; assay: Cytotoxicity against human HCT116 cells after 48 hrs by SRB assay; settings: HCT-116, 48 h; summary of the method: as §1
[24] = system: HCC 2998; assay: Cytotoxicity against human HCC2998 cells after 48 hrs by SRB assay; settings: HCC 2998, 48 h; summary of the method: as §1
[25] = system: NCI-H522; assay: Cytotoxicity against human NCI-H522 cells after 48 hrs by SRB assay; settings: NCI-H522, 48 h; summary of the method: as §1
[26] = system: NCI-H226; assay: Cytotoxicity against human NCI-H226 cells after 48 hrs by SRB assay; settings: NCI-H226, 48 h; summary of the method: as §1
[27] = system: NCI-H23; assay: Cytotoxicity against human NCI-H23 cells after 48 hrs by SRB assay; settings: NCI-H23, 48 h; summary of the method: as §1
[28] = system: HOP-92; assay: Cytotoxicity against human HOP92 cells after 48 hrs by SRB assay; settings: HOP-92, 48 h; summary of the method: as §1
[29] = system: HOP-62; assay: Cytotoxicity against human HOP62 cells after 48 hrs by SRB assay; settings: HOP-62, 48 h; summary of the method: as §1
[30] = system: SR; assay: Cytotoxicity against human SR cells after 48 hrs by SRB assay; summary of the method: as §2
[31] = system: RPMI-8226; assay: Cytotoxicity against human RPMI8226 cells after 48 hrs by SRB assay; settings: RPMI-8226, 48 h; summary of the method: as §1
[32] = system: MOLT-4; assay: Cytotoxicity against human MOLT4 cells after 48 hrs by SRB assay; settings: MOLT-4, 48 h; summary of the method: as §1
[33] = system: CCRF-CEM; assay: Cytotoxicity against human CCRF-CEM cells after 48 hrs by SRB assay; summary of the method: as §1
[34] = read-out: LC50 (the source's name)

## O=CN1N=C(c2cccc(Nc3ccnc4cc(Cl)ccc34)c2)CC1c1ccc(Cl)cc1 (centres undefined)
[1]
  inhibition at 20 µg/mL: 7%
[2]
  GI50: 420 nM
  LC50: > 100000 nM
[3]
  GI50: 1360 nM
  LC50 (50% net cell kill vs time zero): > 100000 nM
[4]
  GI50: 2630 nM
  LC50 (concentration giving 50% cell kill relative to time zero): > 100000 nM
[5]
  GI50: 1970 nM
  LC50 (50% net cell kill): > 100000 nM
[6]
  GI50: 2120 nM
  LC50 (concentration killing 50% of cells present at time zero): > 100000 nM
[7]
  GI50: 3860 nM
  LC50 (50% net cell kill relative to time zero): > 100000 nM
[8]
  GI50: 950 nM
  LC50: > 100000 nM
[9]
  GI50: 5180 nM
[9]; [34]
  CC50: > 100000 nM
[10]
  GI50: 760 nM
[10]; [34]
  CC50: > 100000 nM
[11]
  GI50: 760 nM
  LC50 (concentration killing 50% of cells relative to time zero): > 100000 nM
[12]
  GI50: 1630 nM
[12]; [34]
  CC50: > 100000 nM
[13]
  LC50: > 100000 nM
[14]
  GI50: 2050 nM
  LC50: > 100000 nM
[15]
  GI50: 290 nM
  LC50: > 100000 nM
[16]
  GI50: 1560 nM
  LC50: 50400 nM
[17]
  GI50: 1580 nM
  LC50 (50% net cell kill): > 100000 nM
[18]
  GI50: 3780 nM
[18]; [34]
  CC50: > 100000 nM
[19]
  GI50: 1060 nM
  LC50: > 100000 nM
[20]
  GI50: 4370 nM
  LC50: > 100000 nM
[21]
  GI50: 900 nM
  LC50 (concentration killing 50% of cells relative to time zero): > 100000 nM
[22]
  GI50: 480 nM
  LC50: > 100000 nM
[23]
  GI50: 600 nM
  LC50: > 100000 nM
[24]
  GI50: 3360 nM
  LC50: > 100000 nM
[25]
  GI50: 800 nM
[25]; [34]
  CC50: > 100000 nM
[26]
  GI50: > 100000 nM
  LC50 (50% lethal concentration): > 100000 nM
[27]
  GI50: 2480 nM
[27]; [34]
  CC50: > 100000 nM
[28]
  GI50: 650 nM
  LC50 (concentration killing 50% of cells): > 100000 nM
[29]
  GI50: 1910 nM
  LC50 (50% lethal concentration): > 100000 nM
[30]
  GI50: 370 nM
  LC50: > 100000 nM
[31]
  GI50: 2450 nM
  LC50 (concentration killing 50% of cells): > 100000 nM
[32]
  GI50: 1920 nM
  LC50: > 100000 nM
[33]
  GI50: 2340 nM
  LC50 (concentration killing 50% of cells relative to time zero): > 100000 nM
